From PubChem BioAssay
VIM-2 inh: VIM-2 metallo-beta-lactamase inhibitors, primary screen, biochemical, epi-absorbance readout, Pseudomonas aeruginosa enzyme. purified VIM-2, nitrocefin hydrolysis, epi-absorbance fluorescence. inhibition, % at 5.6 µM. 290,000 compounds, 0.89% hits. AID 1527, 2009;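 active = inhibition above the mean of all tested compounds plus 3 SD, cutoff set per screening run, cut at about 7.5% in these data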;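 also: red hydrolysis product quenches plate fluorescence so inhibitors raise well fluorescence; 0% = enzyme with DMSO and 100% = DMSO without enzyme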
CTSL1 counter: Fasciola hepatica cathepsin L1 inhibitors, primary screen, counter-screen for PFM18AAP inhibitor project, biochemical, QFRET, fluorogenic peptide substrate; recombinant F. hepatica cathepsin L1, Z-Leu-Arg-MCA fluorescence; 300,000 compounds, 0.49% hits; inhibition, % at 5.96 µM;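 active = inhibition above the mean of all tested compounds plus 3 SD, set per screening campaign, cut at about 17% in these data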;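 also: 0% = plate median of test compound wells and 100% = 1 µM Z-Phe-Ala-diazomethylketone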
PfM18AAP inh: PfM18AAP inhibitors, malaria aminopeptidase, primary screen, biochemical, QFRET, recombinant enzyme; M18 aspartyl aminopeptidase (Plasmodium falciparum 3D7); H-Glu-NHMec fluorogenic cleavage; inhibition, % at 7.35 µM; 290,000 compounds, 1.2% hits;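 active = inhibition above the campaign mean inhibition over all tested compounds plus 3 SD, cut at about 28% in these data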;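 also: 0% = plate median of test compound wells and 100% = 2 mM ZnCl2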
IMP-1 inh: IMP-1 metallo-beta-lactamase inhibitors, primary screen, biochemical, epi-absorbance readout, Pseudomonas aeruginosa enzyme; metallo-beta-lactamase IMP-1 (Pseudomonas aeruginosa); purified IMP-1, nitrocefin hydrolysis, epi-absorbance fluorescence; inhibition, % at 5.6 µM; 290,000 compounds, 0.45% hits;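 active = inhibition above the mean plus 3 SD of all compounds in the same screening run, cut at about 4.5% in these data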;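 also: 0% = IMP-1 with DMSO and 100% = DMSO wells lacking enzyme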
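System – purified recombinant IMP-1 beta-lactamase · Input – IMP-1 dispensed at 0.2 nM · Timing – 15 min preincubation plus 25 min reaction at 25 °C · Signal – Epi-absorbance fluorescence, 480 nm excitation, 530 nm emission · Measure – percent IMP-1 inhibition derived from blank-referenced optical density · Controls – Enzyme-plus-DMSO low control, enzyme-free DMSO high control · Replication – singlicate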
Starred values were filed as active, the others as inactive; / = not tested or not shown. The list is not random: actives were taken first. Their share in the collection is about 2.7%.

SMILES	VIM-2 inh	CTSL1 counter	PfM18AAP inh	IMP-1 inh
COc1ccc(C(C[N+](=O)[O-])c2c(C)[nH]c3ccccc23)cc1OC (stereo not given)	0	-3	20	13*
O=C(O)c1ccccc1C(=O)NNc1cccc(Cl)n1	0	0	45*	1
Nc1nonc1C(=O)NCCNS(=O)(=O)c1ccc(Br)cc1	-1	2	0	-1
S=C(c1ccc(Br)cc1)N1CCCC1	1	4	-10	-1
COC(=O)c1c(N)sc(C(=O)N2CCOCC2)c1C	-1	3	-6	0
Cc1cc(Nc2ccc3c(c2)OCCO3)c2cc(Cl)ccc2n1	8.2*	5	-12	0
NC(=O)NC(=O)CN1c2cccc3cccc(c23)S1(=O)=O	3	2	-10	-1
O=C1C(Cl)=C(NCCCO)C(=O)c2ccccc21	2	11	8	0
Nc1ccc2nc(-c3cccc(-c4nc5ccc(N)cc5[nH]4)n3)[nH]c2c1	10.0*	9	9	-5
COc1ccc2nc(C)cc(Nc3ccc(C(=O)O)cc3)c2c1	3	2	-18	-1
O=C(/C=C/c1ccccc1Cl)c1ccccc(=O)c1O	2	-7	8	11*
Oc1ccc2ccccc2c1C=NC12CN3CCN(CN(C3)C1)C2	2	32*	10	-3
O=C(Nc1cc(S(=O)(=O)N2CCCCC2)ccc1N1CCCCC1)C1CC1	0	5	3	-2
CCc1ccc(S(=O)(=O)/N=C2\C=C(Nc3ccc(C(=O)O)cc3)C(=O)c3ccccc32)cc1	0	79*	8	-7
O=C(CSCc1ccccc1Br)NNC(=S)NCc1ccco1	-5	-2	29*	-2
CCOc1ccccc1NC(=O)CCNS(=O)(=O)c1ccccc1	0	-3	-3	7.3*
CCOc1ccc(C2=Nn3c(nnc3-c3ccccn3)SC2)cc1	7.7*	0	-3	-2
N#Cc1c(N2CCOCC2)nc(-c2ccco2)c2c1CCCC2	-1	42*	4	-2
CCOc1ccc(C2=Nn3c(nnc3-c3ccco3)SC2)cc1	2	2	-12	-3
Cc1ccc2occ(C3NC(C(=O)O)CS3)c(=O)c2c1 (stereo not given)	1	5	31*	1
O=C(CCl)Nc1cccc(-c2cnc3ccccc3n2)c1	1	74*	-4	0
CCCCS(=O)(=O)/C=C\C1C2C=CC(C2)C1S(=O)(=O)CCCC (stereo not given)	1	-1	0	-2
Cc1ccc(Nc2cc(C)nc3ccc(C)cc23)cc1	10.0*	3	-3	3
CC1CCCCC1NC(=O)/C=C/c1nc2ccccc2s1 (stereo not given)	-1	23*	-2	1
Cc1nc2ccc(C(=O)OCc3ccccc3Br)cc2nc1C	-2	19*	-9	-3
SMILES	VIM-2 inh	CTSL1 counter	PfM18AAP inh	IMP-1 inh
C/C(=N\NC(N)=S)C12CC3CC(CC(C3)C1)C2	0	18*	18	-1
COc1ccc(CSc2nc(C)cc(C)c2S(C)(=O)=O)cc1	-1	1	29*	-4
CCCCS(=O)(=O)/C=C\C=C/S(=O)(=O)CCCC	0	64*	-42	-2
COc1ccc(CC(=O)Nc2ccc(OC)nc2)cc1	-1	-4	-2	-1
Cc1ccc(N2C(=O)SC(N(CC(=O)O)c3cccc(C)c3)C2=O)cc1 (stereo not given)	1	0	-7	-2
COc1ccccc1N1CCN(C(=O)CSc2nc3ccccc3nc2N2CCC(C)CC2)CC1	-1	5	-8	0
CCN(CC)CCN(C(=O)C1=COCCO1)c1nc2c(OC)ccc(OC)c2s1	8.9*	5	3	-4
COc1ccc(CN(C(=O)Cc2cccs2)C(C(=O)NC2CCCC2)c2ccncc2)cc1 (stereo not given)	-1	2	3	-1
Cc1ccc2c(c1)Oc1ccc(NC(=O)CCl)cc1C(=O)N2	1	52*	-10	-1
CC(C)CCNc1nc(-c2ccco2)c2c(c1C#N)CCCC2	-2	19*	-4	1
COC(=O)c1c(NC(=O)CCl)sc(C(=O)N2CCOCC2)c1C	0	35*	0	-1
O=C1NC(c2ccccc2)(C(F)(F)F)SC2=NCCCN12 (stereo not given)	7	-4	14	-5
COc1ccc2nc(C)cc(N/N=C/c3ccc(F)cc3)c2c1	8.6*	1	4	-4
COCCNC(=O)C(=O)Nc1cc2c3c(c1)C(C)C(=O)N3CCC2 (stereo not given)	-2	18*	6	-1
CS/C(N)=N/N=C/c1cc(Br)cc(Br)c1O	-3	4	24	-2
COc1cc(Cl)c(NS(=O)(=O)c2cc3[nH]c(=O)c(=O)[nH]c3cc2C)c(OC)c1	1	0	6	1
CSCC[C@H](NC(=O)C1CCN(S(=O)(=O)c2ccc(C)cc2)CC1)C(=O)NCc1ccco1	-2	7	-8	5.9*
CC(=O)N(c1ccccc1)C1SC(=O)N(c2ccccc2)C1=O (stereo not given)	3	15	-5	6.5*
Nc1ccc(SCC(=O)Nc2cccc([N+](=O)[O-])c2)cc1	0	-1	-4	1
c1ccc(CNc2ncnc3sc4c(c23)CCC4)nc1	10*	1	-12	-3
C[C@H]1CC[C@H]2C(=O)N[C@H](Cc3ccccc3)C(=O)N2[C@@H]1c1ccccc1	-2	8	4	1
Cc1sccc1C1C(C#N)=C(N)SC(N)=C1C#N	-1	0	18	-2
COc1ccc(Nc2cc(C)c3c(O)cccc3n2)cc1	8.8*	-4	-5	-1
NS(=O)(=O)c1ccc(CCNC(=O)c2ccc([N+](=O)[O-])s2)cc1	-4	5	-12	0
O=C(CCS(=O)(=O)c1ccccc1)N1CCN(c2ccccc2)CC1	-4	1	2	-4
SMILES	VIM-2 inh	CTSL1 counter	PfM18AAP inh	IMP-1 inh
CC1=NN(C(N)=S)C(=O)C1N=Nc1ccc(O)cc1 (stereo not given)	2	/	29*	-12
OCCN1CCN(C(=S)c2ccc(Br)cc2)CC1	-2	2	30*	-2
Cn1ncc2c(=O)n(CC(=O)NC34CC5CC(CC(C5)C3)C4)cnc21	-5	5	1	-4
CC(C)(C)c1ccc(S(=O)(=O)/N=C2\C=C(NS(=O)(=O)c3ccccc3)C(=O)c3ccccc32)cc1	-5	-4	-3	-5
Cc1ccc2c(c1)SC1=NC(c3ccccc3)(C(F)(F)F)NC(=O)N12 (stereo not given)	-1	1	-6	5.7*
N#Cc1c(NCCN)nc(-c2ccco2)c2c1CCCC2	1	11	6	-1
O=C(/C=C/c1ccccc1Cl)c1cccnc1	0	6	28*	-3
O=C(NNc1c2ccccc2nc2ccccc12)c1ccccc1Cl	-3	18*	11	-6
